Series [1] deals with Staphylococcus aureus. Kind of series: Antibacterial activity against Staphylococcus aureus harboring DNA gyrase D83N mutant assessed as reduction in bacterial growth by CLSI based broth microdilution method. Type of series: functional. An outline of the steps:
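MIC against an isogenic NBTI-resistant daughter strain carrying a D83N substitution in DNA gyrase, originally selected under NBTI pressure from multidrug-resistant MRSA isolate 3527. CLSI broth microdilution was used, with values in µg/mL.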
A general note: Dilution methods test growth across graded concentrations, often in twofold steps.

Series [2] relates to Staphylococcus aureus. Description: Antibacterial activity against Staphylococcus aureus USA300 assessed as reduction in bacterial growth by CLSI based broth microdilution method. The format is functional.
The target in series [3] is T1, Nav1.5 (late current) (Homo sapiens, UniProt Q14524). Kind of series: Inhibition of recombinant human Nav1.5 late expressed in human HEK293 cells at 100 uM in presence of ATXII by automated Qpatch clamp assay relative to control. Type of series: ADME, cell-based. The following applies: HEK293 cells expressing recombinant human Nav1.5. An outline of the steps:
(§1)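 Part of an eight-assay CiPA panel run on a QPatch HT automated patch clamp at 3, 30 and 100 µM, in duplicate. The test compound came from a 30 mM DMSO stock. Data were filtered for seal quality, seal drop and current amplitude, and reported as mean percent inhibition.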

In another series the target is CYP2C19 (Homo sapiens, UniProt P33261). Kind of series: Inhibition of human liver microsome CYP2C19 at 10 uM in presence of NADPH incubated for 10 to 30 mins by LC-MS-MS analysis. The format is ADME. The following applies: human liver microsomes, time 10-30 min.
Another series concerns Enterococcus faecium. Kind of series: Antibacterial activity against Vancomycin-susceptible Enterococcus faecium DRL-4193 assessed as reduction in bacterial growth by CLSI based broth microdilution method. The format is functional.
The nature of series [4]: Permeability across basolateral to apical side in human Caco2 cells at 10 uM by LC-MS/MS analysis. The following applies: Caco-2, read-out: permeability. Type of series: ADME, cell-based. On the technique in general: Caco-2 cells form a polarised layer with tight junctions and transporters.
For a further series, the target named is Cytochrome P450 3A4 (Homo sapiens, UniProt P08684). Kind of series: Inhibition of human liver microsome CYP3A4 in presence of NADPH incubated for 10 to 30 mins by LC-MS-MS analysis. Type of series: ADME, microsomes. For orientation: Microsomes from liver hold many membrane-bound enzymes, among them those of drug oxidation.
For series [5], the target named is T1, Nav1.5 (late current). Description: Inhibition of recombinant human Nav1.5 late expressed in human HEK293 cells late at 3 uM in presence of ATXII by automated Qpatch clamp assay relative to control. The format is ADME, cell-based. The following applies: HEK293 cells expressing recombinant human Nav1.5. An outline of the steps: as §1
In series [6] the target is T2, CYP3A4 (Homo sapiens, UniProt P08684). Kind of series: Residual activity of human liver microsome CYP3A4 at 0.3 uM in presence of NADPH incubated for 10 to 30 mins by LC-MS-MS analysis. The following applies: human liver microsomes.
Series [7] addresses T2, CYP3A4. Description: Residual activity of human liver microsome CYP3A4 at 1 uM in presence of NADPH incubated for 10 to 30 mins by LC-MS-MS analysis. The following applies: human liver microsomes.
The target in series [8] is Sodium channel protein type 5 subunit alpha (Homo sapiens, UniProt Q14524). Description: Activation of recombinant human Nav1.5 late expressed in human HEK293 cells assessed as activation of late current at 3 uM by automated Qpatch clamp assay relative to control. The following applies: hek293, 3 µM. Type of series: ADME, cell-based. An outline of the steps: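 Part of an eight-assay CiPA panel run in duplicate on an automated QPatch HT patch-clamp system at 3, 30 and 100 µM. Test compound came from a 30 mM DMSO stock. Records were filtered for seal quality, seal drop and current amplitude, and mean percent values are reported.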

The next series has as its target CYP2D6 (Homo sapiens, UniProt P10635). Kind of series: Inhibition of human liver microsome CYP2D6 at 10 uM in presence of NADPH incubated for 10 to 30 mins by LC-MS-MS analysis. Type of series: ADME. The following applies: human liver microsomes, time 10-30 min.
The target of series [9] is Histamine H2 receptor (Homo sapiens) (UniProt P25021). Description: Inhibition of recombinant human full length histamine H2 receptor expressed in CHO-K1 cells using [125I] Aminopotentidine as […] at 100 uM incubated for 120 mins by scintillation counting method relative to control. Type of series: cell-based. In short, it runs like this: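 Off-target screen against a panel of 44 receptors, enzymes and transporters, run in duplicate at a single 100 µM concentration. Results are given as % inhibition. No concentration-response follow-up was done.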

Another series addresses CYP2C9 (Homo sapiens, UniProt P11712). Description: Inhibition of human liver microsome CYP2C9 at 10 uM in presence of NADPH incubated for 10 to 30 mins by LC-MS-MS analysis. The following applies: human liver microsomes, time 10-30 min. Type of series: ADME.
A short description of series [10]: Inhibition of Staphylococcus aureus DNA gyrase using relaxed pBR322 DNA as substrate incubated for 30 mins by agarose gel electrophoresis method.
Another series deals with Enterococcus faecalis. Kind of series: Antibacterial activity against Enterococcus faecalis ATCC 29212 assessed as reduction in bacterial growth by CLSI based broth microdilution method. Type of series: functional.
The target of series [11] is T2, CYP3A4. Kind of series: Residual activity of human liver microsome CYP3A4 at 3 uM in presence of NADPH incubated for 10 to 30 mins by LC-MS-MS analysis. The following applies: human liver microsomes.
The nature of series [12]: Cytotoxicity against human HepaRG assessed as reduction in cell viability at 10 uM incubated for 24 hrs by Cell-Titer Glo assay. The format is cell-based. The following applies: HepaRG cells, read-out: INH. An outline of the steps:
(§2)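 ATP-based viability read-out in HepaRG cells over a five-point concentration series (0.01, 0.1, 1, 10, 100 µM). Results are given as % cytotoxicity at each concentration.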

A short description of series [13]: Cytotoxicity against human HepaRG assessed as reduction in cell viability at 0.01 uM incubated for 24 hrs by Cell-Titer Glo assay. The following applies: HepaRG cells, read-out: INH. Type of series: cell-based. In short, it runs like this:
as §2

Series [14] in a line: Metabolic stability in mouse liver microsomes assessed as half life at 10 uM incubated for 5 mins followed by NADPH addition and measured upto 60 mins by LC-MS analysis. The following applies: time 65 min. Type of series: ADME, Microsome.
The subject of the next series is Streptococcus pyogenes. Kind of series: Antibacterial activity against Streptococcus pyogenes LSI-1235 assessed as reduction in bacterial growth by CLSI based broth microdilution method. The format is functional.
Series [15] deals with T2, CYP3A4. Kind of series: Inhibition of human liver microsome CYP3A4 at 10 uM in presence of NADPH incubated for 10 to 30 mins by LC-MS-MS analysis; values are per cent of control. The following applies: human liver microsomes.
The test system of series [16] is Staphylococcus aureus. Description: Potency index, ratio of MIC90 of ciprofloxacin to MIC90 of compound for antibacterial activity against Fluoroquinolone-resistant Staphylococcus aureus assessed as reduction in bacterial growth by CLSI based broth microdilution method. The format is functional.
A short description of series [17]: Cytotoxicity against human HepaRG assessed as reduction in cell viability at 100 uM incubated for 24 hrs by Cell-Titer Glo assay. Type of series: cell-based. The following applies: HepaRG cells, read-out: INH. In short, it runs like this:
as §2

Values after ≈ are worked out from the molar mass of the structure shown.

T2 sequence (P08684 whole entry): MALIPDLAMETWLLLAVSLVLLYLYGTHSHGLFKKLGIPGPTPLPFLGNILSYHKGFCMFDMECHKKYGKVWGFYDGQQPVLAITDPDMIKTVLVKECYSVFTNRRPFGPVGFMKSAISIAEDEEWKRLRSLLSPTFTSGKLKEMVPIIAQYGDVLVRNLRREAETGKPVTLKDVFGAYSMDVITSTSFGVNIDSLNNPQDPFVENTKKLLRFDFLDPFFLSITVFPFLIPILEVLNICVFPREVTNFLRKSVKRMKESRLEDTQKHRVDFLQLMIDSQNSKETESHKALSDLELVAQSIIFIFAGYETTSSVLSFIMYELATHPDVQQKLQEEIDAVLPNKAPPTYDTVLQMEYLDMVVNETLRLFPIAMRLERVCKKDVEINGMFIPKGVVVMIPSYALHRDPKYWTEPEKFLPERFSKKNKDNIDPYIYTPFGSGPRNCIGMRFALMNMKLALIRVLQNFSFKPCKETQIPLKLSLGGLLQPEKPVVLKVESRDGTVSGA
T1 sequence (Q14524 whole entry): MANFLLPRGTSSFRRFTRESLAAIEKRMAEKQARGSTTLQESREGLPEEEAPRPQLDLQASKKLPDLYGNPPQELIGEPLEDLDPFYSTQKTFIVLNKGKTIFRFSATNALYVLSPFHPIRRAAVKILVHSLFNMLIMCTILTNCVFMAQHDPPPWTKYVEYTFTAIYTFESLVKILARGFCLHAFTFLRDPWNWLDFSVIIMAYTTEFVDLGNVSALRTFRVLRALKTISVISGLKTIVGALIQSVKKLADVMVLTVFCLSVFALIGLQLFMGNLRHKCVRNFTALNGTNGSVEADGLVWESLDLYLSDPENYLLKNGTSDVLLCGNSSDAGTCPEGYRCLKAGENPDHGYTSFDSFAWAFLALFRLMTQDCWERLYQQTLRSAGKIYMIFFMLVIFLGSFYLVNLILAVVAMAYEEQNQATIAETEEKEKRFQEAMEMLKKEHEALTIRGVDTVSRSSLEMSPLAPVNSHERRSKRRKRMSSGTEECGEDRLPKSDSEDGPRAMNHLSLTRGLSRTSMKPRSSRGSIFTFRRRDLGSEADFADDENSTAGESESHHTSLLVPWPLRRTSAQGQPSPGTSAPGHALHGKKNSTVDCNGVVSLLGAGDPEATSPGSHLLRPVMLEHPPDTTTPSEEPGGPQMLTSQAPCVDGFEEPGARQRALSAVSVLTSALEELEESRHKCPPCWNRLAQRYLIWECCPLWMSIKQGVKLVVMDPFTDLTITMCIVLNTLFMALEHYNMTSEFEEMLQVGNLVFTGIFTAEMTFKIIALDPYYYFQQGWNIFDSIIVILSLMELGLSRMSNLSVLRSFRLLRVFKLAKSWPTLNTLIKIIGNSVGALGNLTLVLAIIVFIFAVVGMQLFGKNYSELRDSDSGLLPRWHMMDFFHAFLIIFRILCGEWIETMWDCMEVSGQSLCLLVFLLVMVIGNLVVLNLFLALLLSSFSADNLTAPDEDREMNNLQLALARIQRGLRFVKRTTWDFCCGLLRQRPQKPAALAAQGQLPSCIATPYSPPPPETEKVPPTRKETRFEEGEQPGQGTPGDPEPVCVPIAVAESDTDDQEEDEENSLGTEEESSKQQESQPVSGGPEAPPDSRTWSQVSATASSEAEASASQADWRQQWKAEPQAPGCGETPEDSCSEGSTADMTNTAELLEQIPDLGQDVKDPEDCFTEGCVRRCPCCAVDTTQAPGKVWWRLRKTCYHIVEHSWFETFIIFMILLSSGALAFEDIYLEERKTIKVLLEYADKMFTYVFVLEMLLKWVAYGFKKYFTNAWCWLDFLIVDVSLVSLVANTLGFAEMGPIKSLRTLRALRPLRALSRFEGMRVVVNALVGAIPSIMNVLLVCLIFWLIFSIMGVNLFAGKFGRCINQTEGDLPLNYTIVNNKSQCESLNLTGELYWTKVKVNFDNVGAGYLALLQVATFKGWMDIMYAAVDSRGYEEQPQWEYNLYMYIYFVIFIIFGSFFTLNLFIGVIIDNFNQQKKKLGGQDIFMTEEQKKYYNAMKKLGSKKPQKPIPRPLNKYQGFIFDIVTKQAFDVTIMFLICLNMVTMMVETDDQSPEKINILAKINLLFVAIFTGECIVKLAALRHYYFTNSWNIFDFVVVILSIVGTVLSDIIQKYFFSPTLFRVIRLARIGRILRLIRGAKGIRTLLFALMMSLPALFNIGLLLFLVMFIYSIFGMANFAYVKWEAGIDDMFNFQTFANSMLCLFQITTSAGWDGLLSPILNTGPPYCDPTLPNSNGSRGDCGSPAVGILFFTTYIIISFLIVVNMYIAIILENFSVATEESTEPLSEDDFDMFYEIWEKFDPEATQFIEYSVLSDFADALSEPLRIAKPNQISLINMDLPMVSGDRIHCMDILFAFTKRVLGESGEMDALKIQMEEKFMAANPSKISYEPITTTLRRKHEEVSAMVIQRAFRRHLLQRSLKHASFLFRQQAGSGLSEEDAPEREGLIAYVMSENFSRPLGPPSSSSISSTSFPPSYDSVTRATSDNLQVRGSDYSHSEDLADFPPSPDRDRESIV
Chain of CYP2C9 (P11712 whole entry): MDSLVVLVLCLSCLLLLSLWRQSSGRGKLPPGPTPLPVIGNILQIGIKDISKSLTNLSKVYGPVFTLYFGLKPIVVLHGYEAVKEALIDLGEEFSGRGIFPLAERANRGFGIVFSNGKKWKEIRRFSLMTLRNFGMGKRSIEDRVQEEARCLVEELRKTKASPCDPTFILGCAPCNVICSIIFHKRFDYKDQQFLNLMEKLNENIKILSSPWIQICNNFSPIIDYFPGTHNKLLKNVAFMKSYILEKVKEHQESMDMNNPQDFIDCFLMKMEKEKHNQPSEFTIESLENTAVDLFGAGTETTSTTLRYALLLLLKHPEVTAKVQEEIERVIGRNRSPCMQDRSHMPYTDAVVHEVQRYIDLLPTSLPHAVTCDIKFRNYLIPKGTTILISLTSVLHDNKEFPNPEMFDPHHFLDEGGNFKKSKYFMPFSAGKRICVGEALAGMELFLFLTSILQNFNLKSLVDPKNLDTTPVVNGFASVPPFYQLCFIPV
Chain of CYP2C19 (P33261 whole entry): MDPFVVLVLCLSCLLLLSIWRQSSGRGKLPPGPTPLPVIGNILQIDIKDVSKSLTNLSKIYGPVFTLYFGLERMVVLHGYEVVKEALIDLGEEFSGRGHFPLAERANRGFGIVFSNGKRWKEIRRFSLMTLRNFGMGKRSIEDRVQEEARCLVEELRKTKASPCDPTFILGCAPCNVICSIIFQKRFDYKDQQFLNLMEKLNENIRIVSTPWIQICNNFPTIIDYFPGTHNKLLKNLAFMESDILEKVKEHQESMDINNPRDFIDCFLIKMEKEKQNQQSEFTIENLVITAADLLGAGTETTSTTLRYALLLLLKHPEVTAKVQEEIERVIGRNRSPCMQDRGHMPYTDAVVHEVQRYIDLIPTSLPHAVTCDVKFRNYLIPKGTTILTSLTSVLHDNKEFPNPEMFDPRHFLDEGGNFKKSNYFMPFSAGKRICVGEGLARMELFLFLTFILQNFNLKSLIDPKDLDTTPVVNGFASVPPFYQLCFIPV
Chain of CYP2D6 (P10635 whole entry): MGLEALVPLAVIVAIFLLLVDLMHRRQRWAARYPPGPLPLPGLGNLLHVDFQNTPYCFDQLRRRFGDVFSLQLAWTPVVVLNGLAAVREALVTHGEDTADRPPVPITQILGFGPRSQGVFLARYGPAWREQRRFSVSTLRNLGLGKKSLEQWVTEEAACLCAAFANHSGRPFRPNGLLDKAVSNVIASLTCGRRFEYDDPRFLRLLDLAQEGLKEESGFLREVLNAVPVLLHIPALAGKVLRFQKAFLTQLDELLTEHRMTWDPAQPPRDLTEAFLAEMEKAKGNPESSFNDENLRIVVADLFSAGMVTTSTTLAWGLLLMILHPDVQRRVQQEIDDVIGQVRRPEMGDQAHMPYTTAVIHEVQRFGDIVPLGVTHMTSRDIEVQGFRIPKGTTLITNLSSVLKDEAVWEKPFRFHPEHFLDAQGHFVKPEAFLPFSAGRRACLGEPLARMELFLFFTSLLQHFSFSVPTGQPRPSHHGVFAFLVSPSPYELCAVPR
Chain of Cytochrome P450 3A4 (P08684 whole entry): as the sequence (P08684 whole entry) above
Chain of Histamine H2 receptor (Homo sapiens) (P25021 whole entry): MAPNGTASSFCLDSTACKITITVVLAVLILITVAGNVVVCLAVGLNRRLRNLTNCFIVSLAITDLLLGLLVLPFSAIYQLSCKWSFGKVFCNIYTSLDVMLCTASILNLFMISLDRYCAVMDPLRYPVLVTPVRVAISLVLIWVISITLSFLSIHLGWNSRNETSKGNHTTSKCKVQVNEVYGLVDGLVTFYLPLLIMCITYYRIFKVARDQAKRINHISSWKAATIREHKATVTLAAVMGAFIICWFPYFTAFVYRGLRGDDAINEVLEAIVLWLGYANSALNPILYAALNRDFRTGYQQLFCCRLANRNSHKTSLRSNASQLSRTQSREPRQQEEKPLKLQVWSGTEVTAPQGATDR

The term MIC denotes the lowest concentration found to suppress growth. Broadly, the inhibition is the change of the read-out against control, counted positive when it falls. As a reminder, the IC50 is the concentration that inhibits the measured activity by half. A word on the residual activity: it is the signal under treatment as a percentage of the control signal. One may read the half-life as the time needed for the level to fall by half in the phase considered. Consider `COc1ccc2ncc(F)c(CC[C@@]3(O)CO[C@@H]4[C@@H](NCc5cc6c(cn5)OCCO6)CO[C@@H]43)c2n1`, for which the MIC in the series with Staphylococcus aureus [1] was 2 µg/mL (≈ 4.01 µM); in the series on Staphylococcus aureus [2], 2 µg/mL (≈ 4.01 µM); in the series on Enterococcus faecium, 2 µg/mL (≈ 4.01 µM); in the series with Enterococcus faecalis it was 2 µg/mL (≈ 4.01 µM); with Streptococcus pyogenes it was at most 0.12 µg/mL. For the same compound, the inhibition at 100 µM on Nav1.5 (late current) [3] turned out to be 50.9%. Besides, the inhibition at 10 µM on CYP2C19, on CYP2D6 and on CYP2C9 was below 50% each time. In addition, the Papp B→A at 10 µM in series [4] was found to be 85.3 ×10⁻⁶ cm/s. Besides, the IC50 at Cytochrome P450 3A4 is above 10000 nM; in [10], 530 nM. Further, the inhibition at 3 µM on Nav1.5 (late current) [5] is 4.3%. On CYP3A4 [6], the residual activity at 0.3 µM is 89.9%. Also, the residual activity at 1 µM on CYP3A4 [7] was determined as 60.4%. In addition, the Activity in series [8] was 3.4%. In addition, the inhibition in series [9] amounted to 51%. The residual activity at 3 µM at CYP3A4 [11] is 60.4%. Besides, the cytotoxicity at 24 h, 10 µM in series [12] turned out to be 8%. In addition, in [13], the cytotoxicity at 24 h, 0.01 µM was 6%. In addition, the half-life at 10 µM in series [14] turned out to be 3 min. The residual activity at 10 µM on CYP3A4 [15] was 49.5%. Also, the Ratio with Staphylococcus aureus [16] is reported as 16. For the same compound, in series [17], the cytotoxicity at 24 h, 100 µM amounted to 14%.

Source of the values: ChEMBL document CHEMBL4765317, “Novel bacterial topoisomerase inhibitors derived from isomannide” (Eur J Med Chem, 2020).
